What was measured:
[1] = folding enthalpy; higher = less favourable; fluorescence melt of hairpins on a sequencing array, two-state fit; conditions: sodium 0.088 M
In short: (§1)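 With Cy3 and quencher oligos annealed, library hairpins on a sequenced MiSeq flow cell were imaged for Cy3 fluorescence in 50 mM Na-HEPES pH 8.0, 25 mM NaCl, in 2.5 °C steps up to 60 °C. Melting temperature and folding enthalpy were derived from bootstrapped two-state fits of signals normalised to pre-quench Cy3 and to control constructs. Four replicates were combined by inverse variance, with fitted temperatures raised by 9.35 °C to match UV melts.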

[2] = melting temperature; fluorescence melt of hairpins on a sequencing array, two-state fit, raised by 9.35 °C to match UV melts; conditions: sodium 0.088 M
In short: as §1

Sequence | folding enthalpy [1] | Tm [2]
GCGTCTTGACGC ((((....)))) | -34.4 kcal/mol | 69.1 °C
GCTTACACGAAAGTGAGC (((..(((....)))))) | -16.9 kcal/mol | 38.8 °C
GATCTGCGTACAGATC ((((((....)))))) | -36.4 kcal/mol | 53.9 °C
GGCGGCGAAAGCCTGCC ((((((....))).))) | -18.9 kcal/mol | 68.5 °C
GGTATCCGAAAGGAGACC (((.(((....))).))) | -43 kcal/mol | 58.5 °C
GCGCTGCGAAAGCATTGC ((..(((....)))..)) | -17.2 kcal/mol | 41.1 °C
GATGTAGGAAACTACGTC ((.((((....)))).)) | -23.4 kcal/mol | 44.8 °C
GCAATGCGAAAGCACAGC ((..(((....)))..)) | -14.9 kcal/mol | 34.3 °C
GTTGGTCCGAAAGGAAAC (((..(((....)))))) | -23.4 kcal/mol | 36.9 °C
GATTGGGGAAACTCAATC (((((.(....).))))) | -33.5 kcal/mol | 41.9 °C
GATCAGGATCCTGATC ((((((....)))))) | -53.1 kcal/mol | 54.3 °C
GATCACCGCTGTGATC ((((((....)))))) | -36.3 kcal/mol | 57 °C
GATCCTGTATAGGATC ((((((....)))))) | -41.6 kcal/mol | 59 °C
GATCGTCCCAACGATC ((((((....)))))) | -40.2 kcal/mol | 55.6 °C
GAACATGCGAAAGCATTC (((..(((....)))))) | -11 kcal/mol | 26.6 °C
GCTAGGCGAAAGCGTAGC ((((.((....)).)))) | -33 kcal/mol | 62.8 °C
GGCCGCGAAAGCGCAGCC ((((((....)))..))) | -20.7 kcal/mol | 58.4 °C
GGGATCGGAAACGACCCC (((.(((....))).))) | -37.5 kcal/mol | 52.4 °C
GATCATTGACATGATC ((((((....)))))) | -24.1 kcal/mol | 43.6 °C
GCGTCGCGAAAGCGTGGC ((..(((....)))..)) | -14.9 kcal/mol | 49.8 °C
GATCCCTTTTGGGATC ((((((....)))))) | -38.3 kcal/mol | 60.1 °C
GATCACGTATGTGATC ((((((....)))))) | -38.5 kcal/mol | 68.2 °C
GCCCCGCGAAAGCGTGGC (((.(((....))).))) | -25.4 kcal/mol | 67.4 °C

Sequence | folding enthalpy [1] | Tm [2]
GACTCCGAAAGGAGGTC ((((((....))).))) | -13.5 kcal/mol | 56.2 °C
GCACTTGAAAAAGTGC ((((((....)))))) | -41.2 kcal/mol | 61.2 °C
GATCACGCGCGTGATC ((((((....)))))) | -62 kcal/mol | 62.7 °C
GTAAATCGAAAGATGTAC (((.(((....))).))) | -23.1 kcal/mol | 34.4 °C
GGTAACGAAAGTTATACC ((((((....)))..))) | -22.1 kcal/mol | 32.6 °C
GCCGGTGGAAACGTCGGC ((((..(....)..)))) | -42 kcal/mol | 52.3 °C
GATCCCAGGGGGGATC ((((((....)))))) | -32.3 kcal/mol | 59.2 °C
GATCTCCAGAGAGATC ((((((....)))))) | -38.8 kcal/mol | 52 °C
GAGCAACGAAAGTTTCTC (((.(((....))).))) | -26.3 kcal/mol | 37 °C
GATCCCTCCAGGGATC ((((((....)))))) | -39.1 kcal/mol | 63.9 °C
GCGTCCGAAAGGAGACGC ((((((....)))..))) | -31.4 kcal/mol | 57.6 °C
GGGGCCGAAAGGCGTCCC ((((((....)))..))) | -13.5 kcal/mol | 53.5 °C
GCGAGGCGAAAGCATGGC ((.(.((....)).).)) | -16.4 kcal/mol | 49.3 °C
GCGTATCTACGC ((((....)))) | -24.4 kcal/mol | 56.9 °C
GCCGACGAAAGTCGCGGC ((((((....)))..))) | -14.3 kcal/mol | 59.2 °C
GATCTCGGTTGAGATC ((((((....)))))) | -30.5 kcal/mol | 53.5 °C
GATCCCTGAGGGGATC ((((((....)))))) | -39.4 kcal/mol | 63 °C
GAACGCGAAAGCGACTTC ((((((....)))..))) | -13.8 kcal/mol | 46.1 °C
GTTCCTGAAAAGGAAC ((((((....)))))) | -31.4 kcal/mol | 57.1 °C
GCAAATCGAAAGATCTGC (((.(((....))).))) | -28.3 kcal/mol | 40.4 °C
GATCCCATTGGGGATC ((((((....)))))) | -38.2 kcal/mol | 62.1 °C
GATCTCATTGGAGATC ((((((....)))))) | -38.7 kcal/mol | 52.2 °C
GATTACGGAAACGTGATC (((.(((....))).))) | -37.1 kcal/mol | 45.9 °C

From the array DNA melting data of Ke et al. (doi:10.1101/2024.01.08.574731)
